ChEMBL document CHEMBL2146464, “Structure-activity relationship study of nitrosopyrimidines acting as antifungal agents” (Bioorg Med Chem, 2012)
Converted amounts (≈) assume the structure as drawn. The source made the active and inactive calls. The rule behind the calls is not given here.

Legend:
Candida tropicalis [1] = assay: Antifungal activity against Candida tropicalis assessed as growth inhibition at 3.9 ug/mL by microplate reader analysis; assay type: functional; conditions: read-out: GI
[2] = tested on: Trichophyton mentagrophytes; assay: Fungicidal activity against Trichophyton mentagrophytes ATCC 9972 after 48 hrs by agar plate dilution method; assay type: functional; conditions: ATCC 9972, 48 h
Method in brief: (§1)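 MFC: after the microdilution MIC, material from each clear well was plated onto RPMI-1640 agar buffered with MOPS. Plates incubated at 30 °C and read after 48 h. MFC is the lowest concentration giving total inhibition of visible growth.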

Cryptococcus neoformans [3] = assay: Antifungal activity against Cryptococcus neoformans ATCC 32264 assessed as growth inhibition at 31.25 ug/mL after 48 hrs by microplate reader analysis; assay type: functional; conditions: ATCC 32264, 48 h, read-out: GI
Method in brief: (§2)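 Microplate growth-inhibition assay in RPMI-1640, compound at final 250–0.98 µg/mL (DMSO ≤1%). Inoculum 1–5 × 10³ CFU/mL. Sterility and DMSO growth controls included. Percent inhibition is computed from blank-corrected OD relative to the growth control, tested in duplicate.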

Cryptococcus neoformans [4] = assay: Antifungal activity against Cryptococcus neoformans ATCC 32264 assessed as growth inhibition at 250 ug/mL after 48 hrs by microplate reader analysis; assay type: functional; conditions: ATCC 32264, 48 h, read-out: GI; method in brief: as §2
[5] = Acute toxicity in bony fish assessed as mortality at 5 ug/mL after 96 hrs; conditions: actinopterygii, 96 h
Method in brief: (§3)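 Guppy (Poecilia reticulata) acute static exposure: 10 fish per concentration in 2 L wide-mouthed jars holding the test solution. Compounds were added from […] to give the final concentrations. Dead fish were counted and removed every 24 h, with general condition noted; percentage mortality was scored at 96 h. Two experiments, each in triplicate.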

Trichophyton rubrum [6] = assay: Antifungal activity against Trichophyton rubrum CCC 110 by NCCLS broth microdilution method; assay type: functional; conditions: read-out: MIC100
Method in brief: (§4)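 MIC by broth microdilution per NCCLS M27-A3/M38-A2 in RPMI-1640 buffered to pH 7.0 with MOPS. Twofold dilutions from 250–0.98 µg/mL, final DMSO ≤1%. Inoculum 1–5 × 10³ CFU/mL. Incubated in a moist dark chamber, 30 °C for Aspergillus and 28–30 °C for dermatophytes. Read visually when control growth allowed. Endpoint is the lowest concentration giving total inhibition of visible growth (MIC100).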

Cryptococcus neoformans [7] = assay: Antifungal activity against Cryptococcus neoformans ATCC 32264 after 48 hrs by NCCLS broth microdilution method; assay type: functional; conditions: ATCC 32264, 48 h, read-out: MIC100
Method in brief: (§5)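 Yeast MIC by NCCLS M27-A3 broth microdilution in RPMI-1640 buffered to pH 7.0 with MOPS. Twofold dilutions of 250–0.98 µg/mL, final DMSO ≤1%. Inoculum 1–5 × 10³ CFU/mL. Incubated at 30 °C in a moist dark chamber. Read visually at 48 h. MIC100 is the lowest concentration with no visible growth versus drug-free control.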

Candida tropicalis [8] = assay: Antifungal activity against Candida tropicalis assessed as growth inhibition at 62.5 ug/mL by microplate reader analysis; assay type: functional; conditions: read-out: GI
Candida tropicalis [9] = assay: Antifungal activity against Candida tropicalis assessed as growth inhibition at 250 ug/mL by microplate reader analysis; assay type: functional; conditions: read-out: GI
Candida tropicalis [10] = assay: Antifungal activity against Candida tropicalis assessed as growth inhibition at 125 ug/mL by microplate reader analysis; assay type: functional; conditions: read-out: GI
Candida albicans [11] = assay: Antifungal activity against Candida albicans ATCC 10231 assessed as growth inhibition at 15.6 ug/mL after 24 hrs by microplate reader analysis; assay type: functional; conditions: ATCC 10231, 24 h, read-out: GI
Method in brief: (§6)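 96-well RPMI-1640 wells with compound at final 250–0.98 µg/mL (DMSO ≤1%). Inoculum 100 µL, 1–5 × 10³ CFU/mL, 200 µL final. Each well includes growth (DMSO, no compound) and sterility controls. % inhibition = 100 − (CTW−SCW)/(GCW−SCW) × 100, run in duplicate.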

Cryptococcus neoformans [12] = assay: Antifungal activity against Cryptococcus neoformans ATCC 32264 assessed as growth inhibition at 62.5 ug/mL after 48 hrs by microplate reader analysis; assay type: functional; conditions: ATCC 32264, 48 h, read-out: GI; method in brief: as §2
Candida tropicalis [13] = assay: Antifungal activity against Candida tropicalis assessed as growth inhibition at 15.6 ug/mL by microplate reader analysis; assay type: functional; conditions: read-out: GI
Nannizzia gypsea [14] = assay: Fungicidal activity against Microsporum gypseum CCC 115 after 48 hrs by agar plate dilution method; assay type: functional; conditions: CCC 115, 48 h; method in brief: as §1
Candida tropicalis [15] = assay: Antifungal activity against Candida tropicalis assessed as growth inhibition at 7.8 ug/mL by microplate reader analysis; assay type: functional; conditions: read-out: GI
Candida albicans [16] = assay: Antifungal activity against Candida albicans ATCC 10231 assessed as growth inhibition at 62.5 ug/mL after 24 hrs by microplate reader analysis; assay type: functional; conditions: ATCC 10231, 24 h, read-out: GI; method in brief: as §6
Candida albicans [17] = assay: Antifungal activity against Candida albicans ATCC 10231 after 48 hrs by NCCLS broth microdilution method; assay type: functional; conditions: ATCC 10231, 48 h, read-out: MIC100; method in brief: as §5
Aspergillus niger = assay: Antifungal activity against Aspergillus niger ATCC 9029 at 0.98 to 250 ug/mL by NCCLS broth microdilution method; assay type: functional, organism-based; method in brief: as §4
[18] = tested on: Trichophyton mentagrophytes; assay: Antifungal activity against Trichophyton mentagrophytes ATCC 9972 by NCCLS broth microdilution method; assay type: functional; conditions: read-out: MIC100; method in brief: as §4
Candida tropicalis [19] = assay: Fungicidal activity against Candida tropicalis after 48 hrs by agar plate dilution method; assay type: functional; method in brief: as §1
[20] = Acute toxicity in bony fish assessed as mortality at 0.4 ug/mL after 96 hrs; conditions: actinopterygii; read-out: Activity; method in brief: as §3
Cryptococcus neoformans [21] = assay: Fungicidal activity against Cryptococcus neoformans ATCC 32264 after 48 hrs by agar plate dilution method; assay type: functional; conditions: ATCC 32264, 48 h; method in brief: as §1
Candida albicans [22] = assay: Antifungal activity against Candida albicans ATCC 10231 assessed as growth inhibition at 125 ug/mL after 24 hrs by microplate reader analysis; assay type: functional; conditions: ATCC 10231, 24 h, read-out: GI; method in brief: as §6
Cryptococcus neoformans [23] = assay: Antifungal activity against Cryptococcus neoformans ATCC 32264 assessed as growth inhibition at 125 ug/mL after 48 hrs by microplate reader analysis; assay type: functional; conditions: ATCC 32264, 48 h, read-out: GI; method in brief: as §2
Cryptococcus neoformans [24] = assay: Antifungal activity against Cryptococcus neoformans ATCC 32264 assessed as growth inhibition at 7.8 ug/mL after 48 hrs by microplate reader analysis; assay type: functional; conditions: ATCC 32264, 48 h, read-out: GI; method in brief: as §2
Candida tropicalis [25] = assay: Antifungal activity against Candida tropicalis assessed as growth inhibition at 31.25 ug/mL by microplate reader analysis; assay type: functional; conditions: read-out: GI
Aspergillus flavus = assay: Antifungal activity against Aspergillus flavus ATCC 9170 at 0.98 to 250 ug/mL by NCCLS broth microdilution method; assay type: functional, organism-based; method in brief: as §4
[26] = Acute toxicity in bony fish assessed as mortality at 0.8 ug/mL after 48 hrs; conditions: actinopterygii; read-out: Activity
Cryptococcus neoformans [27] = assay: Antifungal activity against Cryptococcus neoformans ATCC 32264 assessed as growth inhibition at 15.6 ug/mL after 48 hrs by microplate reader analysis; assay type: functional; conditions: ATCC 32264, 48 h, read-out: GI; method in brief: as §2
Cryptococcus neoformans [28] = assay: Antifungal activity against Cryptococcus neoformans ATCC 32264 after 48 hrs by microplate reader analysis; assay type: functional; conditions: ATCC 32264, 48 h; method in brief: as §2
Aspergillus fumigatus = assay: Antifungal activity against Aspergillus fumigatus ATCC 26934 at 0.98 to 250 ug/mL by NCCLS broth microdilution method; assay type: functional, organism-based; method in brief: as §4
Candida albicans [29] = assay: Antifungal activity against Candida albicans ATCC 10231 assessed as growth inhibition at 3.9 ug/mL after 24 hrs by microplate reader analysis; assay type: functional; conditions: ATCC 10231, 24 h, read-out: GI; method in brief: as §6
Candida albicans [30] = assay: Antifungal activity against Candida albicans ATCC 10231 assessed as growth inhibition at 31.25 ug/mL after 24 hrs by microplate reader analysis; assay type: functional; conditions: ATCC 10231, 24 h, read-out: GI; method in brief: as §6
[31] = Acute toxicity in bony fish assessed as mortality at 1.6 ug/mL after 24 hrs; conditions: actinopterygii; read-out: Activity
Candida albicans [32] = assay: Antifungal activity against Candida albicans ATCC 10231 assessed as growth inhibition at 250 ug/mL after 24 hrs by microplate reader analysis; assay type: functional; conditions: ATCC 10231, 24 h, read-out: GI; method in brief: as §6
Candida albicans [33] = assay: Fungicidal activity against Candida albicans ATCC 10231 after 48 hrs by agar plate dilution method; assay type: functional; conditions: ATCC 10231, 48 h; method in brief: as §1
Nannizzia gypsea [34] = assay: Antifungal activity against Microsporum gypseum CCC 115 by NCCLS broth microdilution method; assay type: functional; conditions: read-out: MIC100; method in brief: as §4
Candida albicans [35] = assay: Antifungal activity against Candida albicans ATCC 10231 assessed as growth inhibition at 7.8 ug/mL after 24 hrs by microplate reader analysis; assay type: functional; conditions: ATCC 10231, 24 h, read-out: GI; method in brief: as §6
Candida tropicalis [36] = assay: Antifungal activity against Candida tropicalis after 48 hrs by NCCLS broth microdilution method; assay type: functional; conditions: read-out: MIC100; method in brief: as §5
Cryptococcus neoformans [37] = assay: Antifungal activity against Cryptococcus neoformans ATCC 32264 assessed as growth inhibition at 3.9 ug/mL after 48 hrs by microplate reader analysis; assay type: functional; conditions: ATCC 32264, 48 h, read-out: GI; method in brief: as §2
Candida tropicalis [38] = assay: Antifungal activity against Candida tropicalis by microplate reader analysis; assay type: functional
Trichophyton rubrum [39] = assay: Fungicidal activity against Trichophyton rubrum CCC 110 after 48 hrs by agar plate dilution method; assay type: functional; conditions: CCC 110, 48 h
Method in brief: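 Samples from each clear well of the MIC broth microdilution tray were plated onto RPMI-1640 agar buffered with MOPS. That tray had compounds twofold diluted in RPMI (pH 7.0, MOPS) from 250–0.98 µg/mL with inoculum of 1–5 × 10³ CFU/mL, incubated at 28–30 °C for dermatophytes. Plates were incubated at 30 °C and read at 48 h. MFC was taken as the lowest concentration giving total inhibition of visible growth.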

Candida albicans [40] = assay: Antifungal activity against Candida albicans ATCC 10231 after 24 hrs by microplate reader analysis; assay type: functional; conditions: ATCC 10231, 24 h; method in brief: as §6

## COc1nc(N)c(N=O)c(OCc2ccccc2)n1
Candida tropicalis [1]
  inhibition of growth at 3.9 µg/mL: 19.7%
[2]
  MFC: 125 µg/mL (≈ 480 µM)
Cryptococcus neoformans [3]
  inhibition of growth at 31.25 µg/mL: 88.1%
Cryptococcus neoformans [4]
  inhibition of growth at 250 µg/mL: 100%
[5]
  Activity: Non-toxic
Trichophyton rubrum [6]
  MIC: 125 µg/mL (≈ 480 µM)
Cryptococcus neoformans [7]
  MIC: 62.5 µg/mL (≈ 240 µM)
Candida tropicalis [8]
  inhibition of growth at 62.5 µg/mL: 100%
Candida tropicalis [9]
  inhibition of growth at 250 µg/mL: 100%
Candida tropicalis [10]
  inhibition of growth at 125 µg/mL: 100%
Candida albicans [11]
  inhibition of growth at 15.6 µg/mL: 99.6%
Cryptococcus neoformans [12]
  inhibition of growth at 62.5 µg/mL: 100%
Candida tropicalis [13]
  inhibition of growth at 15.6 µg/mL: 96.7%
Nannizzia gypsea [14]
  MFC: 62.5 µg/mL (≈ 240 µM)
Candida tropicalis [15]
  inhibition of growth at 7.8 µg/mL: 56.7%
Candida albicans [16]
  inhibition of growth at 62.5 µg/mL: 100%
Candida albicans [17]
  MIC: 31.2 µg/mL (≈ 120 µM)
Aspergillus niger
  Activity: inactive
[18]
  MIC: 125 µg/mL (≈ 480 µM)
Candida tropicalis [19]
  MFC: 62.5 µg/mL (≈ 240 µM)
[20]
  mortality at 96 h, 0.4 ug/mL: 0%
Cryptococcus neoformans [21]
  MFC: 125 µg/mL (≈ 480 µM)
Candida albicans [22]
  inhibition of growth at 125 µg/mL: 100%
Cryptococcus neoformans [23]
  inhibition of growth at 125 µg/mL: 100%
Cryptococcus neoformans [24]
  inhibition of growth at 7.8 µg/mL: 78.1%
Candida tropicalis [25]
  inhibition of growth at 31.25 µg/mL: 100%
Aspergillus flavus
  Activity: inactive
[26]
  mortality at 48 h, 0.8 ug/mL: 100%
Cryptococcus neoformans [27]
  inhibition of growth at 15.6 µg/mL: 80.2%
Cryptococcus neoformans [28]
  MIC50: 3.9 µg/mL (≈ 15 µM)
Aspergillus fumigatus
  Activity: inactive
Candida albicans [29]
  inhibition of growth at 3.9 µg/mL: 47.2%
Candida albicans [30]
  inhibition of growth at 31.25 µg/mL: 100%
[31]
  mortality at 24 h, 1.6 ug/mL: 100%
Candida albicans [32]
  inhibition of growth at 250 µg/mL: 100%
Candida albicans [33]
  MFC: 62.5 µg/mL (≈ 240 µM)
Nannizzia gypsea [34]
  MIC: 62.5 µg/mL (≈ 240 µM)
Candida albicans [35]
  inhibition of growth at 7.8 µg/mL: 56.9%
Candida tropicalis [36]
  MIC: 31.2 µg/mL (≈ 120 µM)
Cryptococcus neoformans [37]
  inhibition of growth at 3.9 µg/mL: 49.2%
Candida tropicalis [38]
  MIC50: 7.8 µg/mL (≈ 30 µM)
Trichophyton rubrum [39]
  MFC: 125 µg/mL (≈ 480 µM)
Candida albicans [40]
  MIC50: 7.8 µg/mL (≈ 30 µM)
